Results published in publication PMC4698108 (Mucosal immunology, 2015).

What was measured:
[1] = system: Vβ6+ CD4+ T cells in lung and BAL; assay: TCR Vβ6 expression on CD4+ T cells after BeO exposure; assay type: in vivo, HLA-DP2 Tg FVB/N mice
Method in brief: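 HLA-DP2 Tg FVB/N mice, 6–8 weeks old, were anesthetized with isoflurane and given 100 μg BeO by oropharyngeal aspiration on days 0, 1, 2, 14, 15, 18 and 19, then sacrificed on day 21. BAL used three 0.5 ml PBS instillations, pooled from 20 mice. Lungs were collagenase-digested (1 mg/ml, 30 min, 37°C). Cells were stained with a seven-mAb anti-Vβ panel, and small versus blasting lymphocytes were gated by forward/side scatter.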

[2] = system: HLA-DP2 variants with substitutions at positions 26, 68 and 69 of the β-chain; assay type: cell-based, human
Method in brief: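 Human AV22 and murine Vβ6⁺ transfectomas were given BeSO₄ presented by fibroblasts expressing wild-type HLA-DP2 or β-chain variants carrying alanine, glutamine or lysine at positions 26, 68 or 69. Be-induced IL-2 (pg/ml) was measured by ELISA.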

[3] = BAL cells pooled from 20 BeO-exposed HLA-DP2 Tg mice

## [Be]=[O] [BeO, Be oxide]
[1]; [3]
  frequency of CD4+ T cells expressing Vβ6, blasting (large forward scatter) T cells: 22.5%
  frequency of CD4+ T cells expressing Vβ6, small lymphocyte gate: 13.7%
[1]; BAL of BeO-exposed mice, overall value given in text, unexposed lung 11.1%
  percentage of BAL CD4+ T cells expressing Vβ6: 16.8%

## O=S(=O)([O-])[O-].[Be+2] [BeSO4]
[2]; AV22 transfectoma (Figure 4B)
  Be-induced IL-2 secretion with the EA68 HLA-DP2 β-chain variant: partial reduction in IL-2 secretion
[2]; human TCR AV22 and five murine T cell transfectomas, alanine, glutamine or lysine substitutions (Figure 4B)
  Be-induced IL-2 secretion with amino acid substitutions at positions 26, 68 and 69 of the HLA-DP2 β-chain: abrogated Be-induced IL-2 secretion
